# Experimental data pooled from the literature.
# Protocols differ between the studies behind these lines.
# Target: D(2) dopamine receptor (DRD2, Homo sapiens, UniProt P14416)
# Concentration: 10 µM
Compound,effect on,mode,technique,inhibition
CCn1c2ccccc2c2cc(CNCCCN3CCOCC3)ccc21,enzyme activity,inhibitor,,21.9%
COc1cccc(OC[C@@H]2CN(CC(=O)N3CCc4ccccc43)CCO2)c1,ligand displacement,,radioligand,9.5%
Cc1ccccc1N1CCN(CC(O)COc2ccc(C(=O)c3ccccc3)cc2)CC1 (centres unmarked),enzyme activity,inhibitor,,49.2%
C[C@@H](c1cccc(C#N)c1)n1cc(Cl)cc(C(N)=O)c1=N,ligand displacement,,,-3.06%
Cc1ccccc1N1CCN(CCCCN2C(=O)C3CCCN3C2=O)CC1 (centres unmarked),enzyme activity,inhibitor,,42.3%
Cc1ccc(-c2cnc([C@@]3(O)CC[C@H](C(=O)O)C(C)(C)C3)s2)cc1Nc1cccc(C(F)(F)F)n1,ligand displacement,,,-5.34%
Cc1ccccc1OCC(O)CN1CCN(CC(O)COc2ccccc2C)CC1 (centres unmarked),enzyme activity,inhibitor,,19.5%
CN(C)CC#Cc1ccc(OCCCc2sc(N3CCc4cccc(C(=O)Nc5nc6ccccc6s5)c4C3)nc2C(=O)O)c(F)c1,ligand displacement,,,31.5%
Cc1c(Cl)cccc1-c1ccc(CNCC(O)c2ccccc2)o1 (centres unmarked),enzyme activity,inhibitor,,46.8%
Clc1cccc(OC[C@@H]2CN(CCN3CCc4ccccc43)CCO2)c1,ligand displacement,,radioligand,62.7%
C[C@H](NC(=O)Nc1cc2[nH]ncc2c(CO)n1)c1ccccn1,cell-free assay,,,17.7%
c1ccc(OC[C@@H]2CN(CCN3CCc4ccccc43)CCO2)cc1,ligand displacement,,radioligand,92.8%
O=C(c1ccc(F)cc1)N1CC(COc2ccc(Br)cc2)(C(=O)O)C1,cell-free assay,,,-29.4%
Cc1ncccc1OC[C@H]1CN(CCN2CCc3ccccc32)CCO1,ligand displacement,,radioligand,26.5%
CN(C)c1ncnc(-c2ccc3nc(Nc4cc(CN5CCN(C(=O)CC(F)(F)F)CC5)ccn4)[nH]c3c2)c1Cl,ligand displacement,,,10.6%
COc1cc(C(C)=O)ccc1OCC(O)CN1CCN(c2cc(Cl)ccc2C)CC1 (centres unmarked),enzyme activity,inhibitor,,33%
O=C(CN1CCO[C@H](COc2cccc(Cl)c2)C1)N1CCc2ccccc21,ligand displacement,,radioligand,15.1%
N#Cc1cc(Cn2c(N3CCCC3)nc3ccccc32)ccc1F,ligand displacement,,,-11.5%
Cc1ccnc(C)c1OC[C@H]1CN(CCN2CCc3ccccc32)CCO1,ligand displacement,,radioligand,6.1%
O=C1N=C(N2CCCCN2)S/C1=C\c1ccc(F)cc1O,ligand displacement,,radioligand,< 10%
